Data published in ChEMBL document CHEMBL1157130, “Cytotoxic naphthoquinones from Alkanna cappadocica ( perpendicular)” (J Nat Prod, 2010).

Columns and labels:
HT-29 = assay: Cytotoxicity against human HT-29 cells after 48 hrs by MTT assay; assay type: functional, cell-based; conditions: HT-29, 48 h
Summary of the method: (§1)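 Cells grown in RPMI 1640 or DMEM-Ham's F12 with 10% FBS, 2 mmol/L L-glutamine, penicillin/streptomycin, at 37 °C, 5% CO2. Exponential-phase cells seeded at 6000/well, incubated 24 h, then exposed 48 h to 0.1–10 µM compound (DMSO ≤0.1% final). MTT 0.5 mg/mL added for 3 h, formazan dissolved in DMSO, read at 570-690 nm. IC50 from % viability; three independent assays, triplicate wells.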

MDA-MB-231 = assay: Cytotoxicity against human MDA-MB-231 cells after 48 hrs by MTT assay; assay type: functional, cell-based; conditions: MDA-MB-231, 48 h; summary of the method: as §1
PC-3 = assay: Cytotoxicity against human PC3 cells after 48 hrs by MTT assay; assay type: functional, cell-based; conditions: PC-3, 48 h; summary of the method: as §1
AU565 = assay: Cytotoxicity against human AU565 cells after 48 hrs by MTT assay; assay type: functional, cell-based; conditions: AU565, 48 h; summary of the method: as §1
HepG2 = assay: Cytotoxicity against human HepG2 cells after 48 hrs by MTT assay; assay type: functional, cell-based; conditions: HepG2, 48 h; summary of the method: as §1
LNCaP = assay: Cytotoxicity against human LNCAP cells after 48 hrs by MTT assay; assay type: functional, cell-based; summary of the method: as §1
MCF7 = assay: Cytotoxicity against human MCF7 cells after 48 hrs by MTT assay; assay type: functional, cell-based; conditions: MCF7, 48 h; summary of the method: as §1
HeLa = assay: Cytotoxicity against human HeLa cells after 48 hrs by MTT assay; assay type: functional, cell-based; summary of the method: as §1
SK-BR-3 = assay: Cytotoxicity against human SKBR3 cells after 48 hrs by MTT assay; assay type: functional, cell-based; conditions: SK-BR-3, 48 h; summary of the method: as §1
DU-145 = assay: Cytotoxicity against human DU145 cells after 48 hrs by MTT assay; assay type: functional, cell-based; conditions: DU-145, 48 h; summary of the method: as §1
SAOS-2 = assay: Cytotoxicity against human Saos2 cells after 48 hrs by MTT assay; assay type: functional, cell-based; conditions: SAOS-2, 48 h; summary of the method: as §1
[1] = Cytotoxicity against human Hep3B cells after 48 hrs by MTT assay; assay type: functional, cell-based, Hep 3B2; summary of the method: as §1
Vero = assay: Cytotoxicity against african green monkey Vero cells after 48 hrs by MTT assay; assay type: cell-based; conditions: Chlorocebus sabaeus; summary of the method: as §1
NIH3T3 = assay: Cytotoxicity against mouse 3T3 cells after 48 hrs by MTT assay; assay type: cell-based; conditions: NIH3T3, 48 h; summary of the method: as §1

## CC(C)=CC[C@H](OC(=O)C=C(C)C)C1=CC(=O)c2c(O)ccc(O)c2C1=O
HT-29
  IC50: 0.8 µM
MDA-MB-231
  IC50: 0.32 µM
PC-3
  IC50: 1.1 µM
AU565
  IC50: 0.62 µM
HepG2
  IC50: 1 µM
LNCaP
  IC50: 11.3 µM
MCF7
  IC50: 5.15 µM
HeLa
  IC50: 0.96 µM
SK-BR-3
  IC50: 0.68 µM
DU-145
  IC50: 4.81 µM
SAOS-2
  IC50: 0.84 µM
[1]
  IC50: 4.09 µM
Vero
  IC50: 0.32 µM
NIH3T3
  IC50: 0.77 µM

## COc1ccc(O)c2c1C(=O)C(CCC=C(C)C)=CC2=O
HT-29
  IC50: 5.98 µM
MDA-MB-231
  IC50: 5.11 µM
PC-3
  IC50: 7.48 µM
AU565
  IC50: 7.08 µM
HepG2
  IC50: 8.05 µM
LNCaP
  IC50: 11.1 µM
MCF7
  IC50: 11.9 µM
HeLa
  IC50: 6.38 µM
SK-BR-3
  IC50: 6.52 µM
DU-145
  IC50: 12.1 µM
SAOS-2
  IC50: 12.5 µM
[1]
  IC50: 24.5 µM
Vero
  IC50: 6.39 µM
NIH3T3
  IC50: 6.57 µM

## COc1ccc(O)c2c1C(=O)C=C(CCC=C(C)C)C2=O
HT-29
  IC50: 5.09 µM
MDA-MB-231
  IC50: 1.19 µM
PC-3
  IC50: 6.81 µM
AU565
  IC50: 0.88 µM
HepG2
  IC50: 7.64 µM
LNCaP
  IC50: 10.9 µM
MCF7
  IC50: 16 µM
HeLa
  IC50: 0.91 µM
SK-BR-3
  IC50: 2.2 µM
DU-145
  IC50: 8.71 µM
SAOS-2
  IC50: 20.4 µM
[1]
  IC50: 15.8 µM
Vero
  IC50: 0.98 µM
NIH3T3
  IC50: 5.18 µM

## CC(=O)O[C@@H](CC=C(C)C)C1=CC(=O)c2c(O)ccc(O)c2C1=O [ACETYLALKANNIN]
HT-29
  IC50: 10.5 µM
MDA-MB-231
  IC50: 8.47 µM
PC-3
  IC50: 11 µM
AU565
  IC50: 0.88 µM
HepG2
  IC50: 7.41 µM
LNCaP
  IC50: 11.5 µM
MCF7
  IC50: 7.05 µM
HeLa
  IC50: 6.75 µM
SK-BR-3
  IC50: 1.66 µM
DU-145
  IC50: 6.65 µM
SAOS-2
  IC50: 4.93 µM
[1]
  IC50: 6.06 µM
Vero
  IC50: 0.76 µM
NIH3T3
  IC50: 7.73 µM

## COc1cc([C@@H]2c3cc4c(cc3[C@@H](O[C@@H]3O[C@@H]5CO[C@@H](C)O[C@H]5[C@H](O)[C@H]3O)[C@H]3COC(=O)[C@H]23)OCO4)cc(OC)c1O [ETOPOSIDE]
HT-29
  IC50: 30.4 µM
MDA-MB-231
  IC50: 23.2 µM
PC-3
  IC50: 69.5 µM
NIH3T3
  IC50: 63 µM

## COc1ccc(O)c2c1C(=O)C=C([C@H](CC=C(C)C)OC(=O)C=C(C)C)C2=O
HT-29
  IC50: 0.59 µM
MDA-MB-231
  IC50: 0.26 µM
PC-3
  IC50: 0.42 µM
AU565
  IC50: 0.75 µM
HepG2
  IC50: 0.97 µM
LNCaP
  IC50: 11.4 µM
MCF7
  IC50: 14.8 µM
HeLa
  IC50: 0.82 µM
SK-BR-3
  IC50: 0.83 µM
DU-145
  IC50: 8.55 µM
SAOS-2
  IC50: 14.5 µM
[1]
  IC50: 11.8 µM
Vero
  IC50: 0.79 µM
NIH3T3
  IC50: 4.67 µM

## COc1cccc2c1C(=O)c1c(O)c3c(c(O)c1C2=O)C[C@@](O)(C(=O)CO)C[C@@H]3O[C@H]1C[C@H](N)[C@H](O)[C@H](C)O1 [DOXORUBICIN]
HT-29
  IC50: 2.05 µM
MDA-MB-231
  IC50: 2 µM
PC-3
  IC50: 3.16 µM
NIH3T3
  IC50: 3.7 µM

## CC(C)=CCCC1=CC(=O)c2c(O)ccc(O)c2C1=O [DEOXYSHIKONIN]
HT-29
  IC50: 5.12 µM
MDA-MB-231
  IC50: 5.08 µM
PC-3
  IC50: 4.29 µM
AU565
  IC50: 0.92 µM
HepG2
  IC50: 0.9 µM
LNCaP
  IC50: 12.2 µM
MCF7
  IC50: 0.79 µM
HeLa
  IC50: 0.85 µM
SK-BR-3
  IC50: 0.69 µM
DU-145
  IC50: 1.24 µM
SAOS-2
  IC50: 0.85 µM
[1]
  IC50: 6.02 µM
Vero
  IC50: 0.66 µM
NIH3T3
  IC50: 5.84 µM

## COc1ccc(O)c2c1C(=O)C=C([C@H](CC=C(C)C)OC(C)=O)C2=O
HT-29
  IC50: 0.62 µM
MDA-MB-231
  IC50: 0.09 µM
PC-3
  IC50: 0.78 µM
AU565
  IC50: 0.59 µM
HepG2
  IC50: 0.87 µM
LNCaP
  IC50: 11 µM
MCF7
  IC50: 14.1 µM
HeLa
  IC50: 0.66 µM
SK-BR-3
  IC50: 0.44 µM
DU-145
  IC50: 7.41 µM
SAOS-2
  IC50: 13.8 µM
[1]
  IC50: 10.2 µM
Vero
  IC50: 0.59 µM
NIH3T3
  IC50: 0.66 µM

## CC(C)=CC[C@H](O)C1=CC(=O)c2c(O)ccc(O)c2C1=O [ALKANNIN]
HT-29
  IC50: 4.03 µM
MDA-MB-231
  IC50: 4.27 µM
PC-3
  IC50: 3.25 µM
AU565
  IC50: 0.9 µM
HepG2
  IC50: 3.8 µM
LNCaP
  IC50: 10.7 µM
MCF7
  IC50: 3.06 µM
HeLa
  IC50: 0.91 µM
SK-BR-3
  IC50: 0.78 µM
DU-145
  IC50: 5.02 µM
SAOS-2
  IC50: 2.31 µM
[1]
  IC50: 3.84 µM
Vero
  IC50: 0.7 µM
NIH3T3
  IC50: 5.21 µM
